Results reported in ChEMBL document CHEMBL5038577, “First-Time Disclosure of CVN424, a Potent and Selective GPR6 Inverse Agonist for the Treatment of Parkinson's Disease: Discovery, Pharmacological Validation, and Identification of a Clinical Candidate” (J Med Chem, 2021).
Activity calls are given as the source filed them. The calls are words filed in the database; no cut-off is given here.

Key:
[1] = Unbound intrinsic clearance in human hepatocytes; type: ADME, cell-based, Hepatocyte
[2] = molecular target: Voltage-gated inwardly rectifying potassium channel KCNH2 (Homo sapiens, UniProt Q12809); assay: Inhibition of human ERG; type: toxicity
[3] = molecular target: T1, G-protein coupled receptor 6 (Homo sapiens, UniProt P46095); assay: Inverse agonist activity at human GPR6 expressed in CHO-K1 cells assessed as modulation of cAMP level incubated for 20 hrs by TR-FRET assay; type: functional, cell-based
Summary of the method: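 T-REx-CHO-K1 cells stably carrying tetracycline-inducible human GPR6 were induced with 2.0 μg/mL doxycycline for 20 h at 37 °C. No agonist was added, since receptor constitutive activity is used. Compound in Krebs Ringer's buffer with 0.5% fatty acid free BSA for 45 min at 37 °C. cAMP read by Eu-cAMP tracer/ULight anti-cAMP antibody TR-FRET. Four-parameter logistic fit; EC50 is the mean of ≥2 experiments, triplicate concentrations.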

[4] = Intrinsic clearance in human liver microsomes; type: ADME, Microsome; settings: read-out: CLH
[5] = Intrinsic clearance in human hepatocytes; type: ADME, cell-based, Hepatocyte; settings: read-out: CLH
[6] = Lipophilicity, log D of compound; type: physicochemical; settings: octanol/water
P-gp (MDR1, ABCB1) = P-gp (MDR1, ABCB1) (Homo sapiens, UniProt P08183); assay: Substrate activity at P-gp (unknown origin) transfected in pig LLC-PK1 cells expressing MDR1 gene assessed as efflux ratio; type: ADME, cell-based
[7] = Permeability of compound across apical to basolateral side in pig LLC-PK1 cells expressing MDR1; type: ADME, cell-based, Sus scrofa; settings: read-out: permeability
[8] = molecular target: T1, G-protein coupled receptor 6; assay: Displacement of 3H-RL338 from human GPR6 expressed in T-REx-CHO-GPR6 cells assessed as inhibition constant by competition binding assay; type: cell-based
Summary of the method: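 Competition filtration binding on membranes from doxycycline-inducible T-REx-CHO cells expressing human GPR6 (15 μg/well). Tracer is 3H-RL-338, and test compound top concentration is 5 μM final. Buffer: 50 mM Tris pH 7.4, 50 mM NaCl, 6 mM MgCl2, 0.1% fatty acid free BSA, protease inhibitors. Incubated 2 h at room temperature, filtered, washed cold, scintillation counted. IC50 comes from a four-parameter fit; Ki by Cheng–Prusoff using the 3H-RL-338 Kd (2.4 or 5 nM, by batch).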

Homo sapiens [9] = species on record: Homo sapiens; assay: Selectivity for human GPR6 over human GRP12 assessed as fold change
Homo sapiens [10] = species on record: Homo sapiens; assay: Selectivity for human GPR6 over human GRP3 assessed as fold change
hERG (KCNH2) = hERG (KCNH2) (Homo sapiens, UniProt Q12809); assay: Inhibition of human ERG at 10 uM relative to control; type: toxicity
Cytochrome P450 2D6 = Cytochrome P450 2D6 (Homo sapiens, UniProt P10635); assay: Inhibition of CYP2D6 (unknown origin); type: ADME
[11] = molecular target: T1, G-protein coupled receptor 6; assay: Inverse agonist activity at human GPR6 expressed in CHO-K1 cells assessed as modulation of cAMP level incubated for 20 hrs by TR-FRET assay relative to control; type: functional, cell-based; settings: filed as inverse agonist
Summary of the method: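 T-REx-CHO-K1 cells stably carrying tetracycline-inducible human GPR6 were induced with 2.0 μg/mL doxycycline for 20 h at 37 °C. Constitutive activity was measured with no agonist. Compound in Krebs Ringer's buffer with 0.5% fatty-acid-free BSA was added for 45 min at 37 °C. Eu-cAMP tracer (10 min) and ULight anti-cAMP antibody (1 h, RT) followed for TR-FRET. Four-parameter logistic fit; ≥2 experiments, triplicate.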

Mus musculus [12] = assay: Reversal of haloperidol-induced catalepsy in GPR6 knock out mouse assessed as reduction in catalepsy at 0.3 mg/kg, ip measured after 120 min; type: functional, organism-based
Summary of the method: (§1)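 Wild-type C57BL/6J and GPR6 knock-out male mice (n = 6/group): KW6002 at 0.3 mg/kg i.p. given with haloperidol 1 mg/kg i.p. Bar test at 120 min: bar 2' high, maximum 60 s, three trials averaged.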

Rattus norvegicus [13] = assay: Reversal of haloperidol-induced catalepsy in Sprague-Dawley rat assessed as reduction in catalepsy at 0.6 mg/kg, ip measured after 120 min; type: functional, organism-based
Summary of the method: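 Positive-control arm in male Sprague-Dawley rats (n = 9–10/group): A2A antagonist KW6002 at 0.6 mg/kg i.p., given together with haloperidol 1 mg/kg i.p. Bar test at 120 min: bar 6' high, up to 60 s, mean of three trials.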

Mus musculus [14] = assay: Reversal of haloperidol-induced catalepsy in C57BL/6 mouse assessed as reduction in catalepsy at 0.3 mg/kg, ip measured after 120 min; type: functional, organism-based; summary of the method: as §1
Rattus norvegicus [15] = assay: Reversal of haloperidol-induced catalepsy in Sprague-Dawley rat assessed as reduction in catalepsy at 0.1 to 30 mg/kg, sc measured after 120 min; type: functional, organism-based; settings: dose 0.1-30 mg/kg
Summary of the method: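 Male Sprague-Dawley rats (n = 9–10/group) received haloperidol 1 mg/kg i.p. together with vehicle (10% DMSO, 0.5% methylcellulose) or compound at 0.1–30 mg/kg s.c. Bar test at 120 min: front paws placed on a bar 6' high, time recorded up to 60 s. Three trials were averaged.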

Mus musculus [16] = assay: Reversal of haloperidol-induced catalepsy in GPR6 knock out mouse assessed as reduction in catalepsy at 30 mg/kg, sc measured after 120 min; type: functional, organism-based
Summary of the method: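 Male GPR6 knock-out mice (n = 6/group) received haloperidol 1 mg/kg i.p. with vehicle (10% DMSO, 0.5% methylcellulose) or compound 30 mg/kg s.c. at the same time. Bar test at 120 min: bar 2' high, up to 60 s, average of three trials.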

T1 sequence (P46095 whole entry): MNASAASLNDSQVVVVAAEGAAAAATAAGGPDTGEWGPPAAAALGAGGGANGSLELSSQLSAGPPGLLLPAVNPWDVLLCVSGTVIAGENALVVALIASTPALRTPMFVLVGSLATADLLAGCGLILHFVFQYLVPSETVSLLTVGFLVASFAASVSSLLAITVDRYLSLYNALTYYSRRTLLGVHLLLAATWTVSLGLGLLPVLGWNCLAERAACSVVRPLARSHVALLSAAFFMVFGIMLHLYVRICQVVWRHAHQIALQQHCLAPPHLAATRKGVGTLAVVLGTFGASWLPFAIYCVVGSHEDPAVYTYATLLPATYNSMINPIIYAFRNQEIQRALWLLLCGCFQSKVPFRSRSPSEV
Sequence of hERG (KCNH2) (Q12809 whole entry): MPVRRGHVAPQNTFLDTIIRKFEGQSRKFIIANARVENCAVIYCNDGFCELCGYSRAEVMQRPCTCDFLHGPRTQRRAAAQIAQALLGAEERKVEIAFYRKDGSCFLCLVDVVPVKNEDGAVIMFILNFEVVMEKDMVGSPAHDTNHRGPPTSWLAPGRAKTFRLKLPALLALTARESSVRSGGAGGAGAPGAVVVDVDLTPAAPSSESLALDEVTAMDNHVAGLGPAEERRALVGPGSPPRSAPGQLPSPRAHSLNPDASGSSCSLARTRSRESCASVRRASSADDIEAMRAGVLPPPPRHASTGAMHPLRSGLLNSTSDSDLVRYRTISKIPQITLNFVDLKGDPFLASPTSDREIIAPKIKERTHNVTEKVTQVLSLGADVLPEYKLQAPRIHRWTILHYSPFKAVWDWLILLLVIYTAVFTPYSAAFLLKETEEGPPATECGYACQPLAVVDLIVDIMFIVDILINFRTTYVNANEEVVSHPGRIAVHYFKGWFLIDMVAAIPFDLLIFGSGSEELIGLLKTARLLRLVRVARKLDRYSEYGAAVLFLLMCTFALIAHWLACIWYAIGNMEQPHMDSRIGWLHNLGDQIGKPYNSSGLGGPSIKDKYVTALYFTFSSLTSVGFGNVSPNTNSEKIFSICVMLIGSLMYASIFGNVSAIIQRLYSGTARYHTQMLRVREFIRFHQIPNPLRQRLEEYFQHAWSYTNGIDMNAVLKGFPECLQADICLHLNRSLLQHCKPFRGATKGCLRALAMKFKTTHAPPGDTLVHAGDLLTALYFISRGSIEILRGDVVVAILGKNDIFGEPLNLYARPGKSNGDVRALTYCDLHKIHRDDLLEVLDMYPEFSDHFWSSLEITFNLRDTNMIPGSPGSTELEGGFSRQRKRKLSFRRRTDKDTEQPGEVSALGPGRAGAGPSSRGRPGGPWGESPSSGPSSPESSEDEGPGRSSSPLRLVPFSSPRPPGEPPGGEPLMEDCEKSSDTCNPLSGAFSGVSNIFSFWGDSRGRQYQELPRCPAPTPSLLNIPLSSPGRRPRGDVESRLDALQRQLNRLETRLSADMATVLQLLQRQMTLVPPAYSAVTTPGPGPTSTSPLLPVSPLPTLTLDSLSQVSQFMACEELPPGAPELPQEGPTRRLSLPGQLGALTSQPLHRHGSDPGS
Sequence of Cytochrome P450 2D6 (P10635 whole entry): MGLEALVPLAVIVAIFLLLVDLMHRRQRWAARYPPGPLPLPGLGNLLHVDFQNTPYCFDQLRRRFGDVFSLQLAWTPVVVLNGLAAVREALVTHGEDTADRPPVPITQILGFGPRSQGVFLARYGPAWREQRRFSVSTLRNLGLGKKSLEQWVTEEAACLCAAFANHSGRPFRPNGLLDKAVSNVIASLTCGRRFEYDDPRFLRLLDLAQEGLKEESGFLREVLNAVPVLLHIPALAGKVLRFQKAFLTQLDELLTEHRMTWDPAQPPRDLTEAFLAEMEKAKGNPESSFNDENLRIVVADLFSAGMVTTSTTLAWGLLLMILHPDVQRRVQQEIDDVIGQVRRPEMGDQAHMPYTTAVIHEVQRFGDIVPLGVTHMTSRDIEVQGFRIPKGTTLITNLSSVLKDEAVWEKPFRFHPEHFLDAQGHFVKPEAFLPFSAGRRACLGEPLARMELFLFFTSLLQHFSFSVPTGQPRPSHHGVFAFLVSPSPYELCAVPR
Sequence of P-gp (MDR1, ABCB1) (P08183 whole entry): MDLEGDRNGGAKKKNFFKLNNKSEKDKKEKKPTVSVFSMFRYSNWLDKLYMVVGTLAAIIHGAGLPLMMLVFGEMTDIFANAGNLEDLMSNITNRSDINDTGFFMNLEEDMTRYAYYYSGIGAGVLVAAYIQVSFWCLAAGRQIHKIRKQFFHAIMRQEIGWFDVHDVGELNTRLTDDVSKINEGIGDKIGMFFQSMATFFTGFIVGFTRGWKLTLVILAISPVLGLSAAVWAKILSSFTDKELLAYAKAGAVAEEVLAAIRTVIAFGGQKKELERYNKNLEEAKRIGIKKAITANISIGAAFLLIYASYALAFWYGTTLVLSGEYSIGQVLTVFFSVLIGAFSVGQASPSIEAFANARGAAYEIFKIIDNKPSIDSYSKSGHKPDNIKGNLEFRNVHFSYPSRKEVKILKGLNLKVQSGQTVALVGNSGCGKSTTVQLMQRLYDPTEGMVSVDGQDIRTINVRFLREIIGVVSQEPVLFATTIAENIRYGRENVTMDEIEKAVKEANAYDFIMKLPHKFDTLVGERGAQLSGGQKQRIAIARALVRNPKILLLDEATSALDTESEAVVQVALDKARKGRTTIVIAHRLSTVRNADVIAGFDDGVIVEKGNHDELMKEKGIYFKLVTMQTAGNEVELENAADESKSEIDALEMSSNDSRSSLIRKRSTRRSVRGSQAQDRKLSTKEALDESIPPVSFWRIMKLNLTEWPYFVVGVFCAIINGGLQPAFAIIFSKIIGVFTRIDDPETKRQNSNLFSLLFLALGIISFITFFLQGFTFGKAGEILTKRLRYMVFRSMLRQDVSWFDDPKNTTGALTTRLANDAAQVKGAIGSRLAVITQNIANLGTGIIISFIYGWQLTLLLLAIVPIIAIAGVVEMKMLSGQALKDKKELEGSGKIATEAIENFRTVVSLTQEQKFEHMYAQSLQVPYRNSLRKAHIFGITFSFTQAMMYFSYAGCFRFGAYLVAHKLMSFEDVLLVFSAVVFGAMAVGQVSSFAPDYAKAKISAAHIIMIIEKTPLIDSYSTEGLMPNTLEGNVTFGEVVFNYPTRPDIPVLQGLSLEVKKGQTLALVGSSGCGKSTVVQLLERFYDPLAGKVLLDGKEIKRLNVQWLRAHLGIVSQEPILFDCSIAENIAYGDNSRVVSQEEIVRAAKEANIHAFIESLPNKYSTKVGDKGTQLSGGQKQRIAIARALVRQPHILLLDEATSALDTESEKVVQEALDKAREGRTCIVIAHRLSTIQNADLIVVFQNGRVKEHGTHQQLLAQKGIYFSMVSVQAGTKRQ
Sequence of Voltage-gated inwardly rectifying potassium channel KCNH2 (Q12809 whole entry): as the sequence (Q12809 whole entry) above

Structure (SMILES)	EC50 [3]	fold change (FC) (Homo sapiens [9])	fold change (FC) (Homo sapiens [10])	inhibition at 10 µM (hERG (KCNH2))	IC50 (Cytochrome P450 2D6)	Emax [11]	further results
CC(=O)N1CCc2nc(N3CCC(Oc4ccc(F)cc4F)CC3)c(N[C@@H]3CCOC3)nc2C1	38000 nM	–	–	–	–	–	fraction unbound [1]: 0.51; IC50 [2]: 3500 nM; CLint scaled [4]: 62 mL/min/kg; CLint scaled [5]: 48 mL/min/kg; logD [6]: 3.6; efflux ratio (P-gp (MDR1, ABCB1)): 0.7; Papp A→B [7]: 17 ×10⁻⁶ cm/s; Ki [8]: 9.4 nM
CC(C)Nc1nc2cc(C#N)ncc2nc1N1CCC(Oc2ccc(F)cc2F)CC1	55 nM	13	6	–	–	–	–
Fc1ccc(Cl)cc1CN1CCN(c2nc3cnccc3nc2NC2CC2)CC1	29 nM	15	638	–	–	–	–
Cc1cc2nc(NC(C)C)c(N3CCN(Cc4ccc(F)cc4F)CC3)nc2cn1	51000 nM	19	5	13%	3980 nM	–	–
Clc1ccc(Cl)c(CN2CCN(c3nc4ccncc4nc3NC3CC3)CC2)c1	55 nM	–	–	–	–	102%	–
Fc1ccc2nc(N3CCN(Cc4cc(Cl)ccc4Cl)CC3)c(NC3CC3)nc2c1	1200 nM	–	–	–	–	90%	–
Cc1cc2nc(N3CCC(Oc4ccc(F)cc4F)CC3)c(NC3CC3)nc2cn1	95 nM	105	19	–	6310 nM	–	–
Cc1cc2nc(N3CCC(Oc4ccc(F)cc4F)CC3)c(NC(C)C)nc2cn1	61000 nM	47	19	71%	3980 nM	–	–
N#Cc1ccc2nc(N3CCN(Cc4cc(Cl)ccc4Cl)CC3)c(NC3CC3)nc2c1	174 nM	–	–	–	–	107%	–
Fc1ccc(F)c(CN2CCN(c3nc4cnccc4nc3NC3CC3)CC2)c1	151 nM	–	–	40%	126 nM	–	–
COc1ccc2nc(N3CCN(Cc4cc(Cl)ccc4Cl)CC3)c(NC3CC3)nc2c1	4100 nM	–	–	–	–	90%	–
Clc1ccc(Cl)c(CN2CCN(c3nc4cnccc4nc3NC3CC3)CC2)c1	53 nM	–	–	–	–	110%	–
Cc1cc2nc(NC3CC3)c(N3CCN(Cc4ccc(F)cc4F)CC3)nc2cn1	29 nM	78	14	23%	3980 nM	–	–
Clc1ccc(Cl)c(CN2CCN(c3nc4ccccc4nc3NC3CC3)CC2)c1	2100 nM	–	–	–	–	89%	–
CN(C)C(=O)c1ccc2nc(NC3CC3)c(N3CCN(Cc4cc(Cl)ccc4Cl)CC3)nc2c1	90 nM	–	–	–	–	105%	–
CC(C)Nc1nc2ccncc2nc1N1CCN(Cc2ccc(F)cc2F)CC1	21 nM	14	9	–	–	–	–
Cc1cc2nc(NC3CC3)c(N3CCC(Oc4ccc(F)cc4F)CC3)nc2cn1	29 nM	105	19	75%	6310 nM	–	–
CCn1c(=O)c2c(nc(/C=C/c3ccc(OC)c(OC)c3)n2C)n(CC)c1=O	–	–	–	–	–	–	Activity (Mus musculus [12]): Active; Activity (Rattus norvegicus [13]): Active; Activity (Mus musculus [14]): Active
CCC(=O)N1CCc2nc(N3CCN(Cc4ccc(F)cc4F)CC3)c(NC(C)C)nc2C1	30 nM	16	20	–	> 10000 nM	–	–
Cc1ccc2nc(N3CCN(Cc4cc(Cl)ccc4Cl)CC3)c(NC3CC3)nc2c1	16000 nM	–	–	–	–	90%	–
Cc1cccc(CN2CCN(c3nc4ccccc4nc3NC3CC3)CC2)c1	14000 nM	–	–	–	–	110%	–
Cc1cccc(CN2CCN(c3nc4nonc4nc3NC3CC3)CC2)c1	43000 nM	–	–	–	–	73%	–
Fc1ccc(CN2CCN(c3nc4cnccc4nc3NC3CC3)CC2)c(F)c1	39 nM	80	21	40%	50.1 nM	–	Activity (Rattus norvegicus [15]): Dose-Dependent Effect; efflux ratio (P-gp (MDR1, ABCB1)): 0.5; Papp A→B [7]: 16 ×10⁻⁶ cm/s; Activity (Mus musculus [16]): inactive; Ki [8]: 7 nM
CC(C)Nc1nc2c(nc1N1CCC(Oc3ccc(F)cc3F)CC1)CCN(C)C2	89 nM	69	21	36%	> 10000 nM	–	–
Cc1cc2nc(NC(C)C)c(N3CCC(Oc4ccc(F)cc4F)CC3)nc2cn1	16 nM	27	13	75%	6310 nM	–	–
